Data set [1] deals with RAW264.7. Kind of data set: Anti-inflammatory activity in mouse RAW264.7 cells assessed as inhibition of LPS-induced IL-6 production at 10 uM pretreated for 1 hr followed by LPS stimulation measured after 24 hrs by ELISA relative to control. Format: functional. In outline:
(§1)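 LPS-stimulated RAW 264.7 macrophages, with IL-6 and TNF-α production read separately. Test concentrations were 0.4, 2, 10 and 50 μM, and dexamethasone was the reference drug. Results are given as percent inhibition of cytokine production.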
In general terms: ELISA stands for enzyme-linked immunosorbent assay.

Another data set has as its system HepG2. Kind of data set: Cytotoxicity against human HepG2 cells after 72 hrs by MTT assay. Format: functional, cell-based. The conditions noted are these: HepG2, 72 h. In outline: (§2)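 MTT growth-inhibition assay in human HepG2 hepatocellular, NCI-N87 gastric and MCF-7 breast carcinoma lines, with a doxorubicin positive control. IC50 values are means ± SD from three individual experiments; >10.0 μM was taken as noncytotoxic.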
(In general: Formazan colour is commonly taken as a measure of viable cells.)

For a further data set, the system named is MCF7. The data set can be described thus: Cytotoxicity against human MCF7 cells after 72 hrs by MTT assay. Format: functional, cell-based. Particulars: MCF7, 72 h. The method, boiled down: as §2
Data set [2] deals with RAW264.7. The data set can be described thus: Anti-inflammatory activity in mouse RAW264.7 cells assessed as inhibition of LPS-induced TNF-alpha production at 10 uM pretreated for 1 hr followed by LPS stimulation measured after 24 hrs by ELISA relative to control. Format: functional. In outline: as §1
For data set [3], the system named is RAW264.7. The data set can be described thus: Anti-inflammatory activity in mouse RAW264.7 cells assessed as inhibition of LPS-induced IL-6 production at 50 uM pretreated for 1 hr followed by LPS stimulation measured after 24 hrs by ELISA relative to control. The data set is classed as functional. The method, boiled down:
as §1

For data set [4], the system named is RAW264.7. The data set can be described thus: Anti-inflammatory activity in mouse RAW264.7 cells assessed as inhibition of LPS-induced TNF-alpha production at 50 uM pretreated for 1 hr followed by LPS stimulation measured after 24 hrs by ELISA relative to control. The data set is classed as functional. In outline: as §1
Data set [5] in a line: Cytotoxicity against mouse RAW264.7 cells assessed as growth inhibition at 50 uM after 72 hrs by MTT assay relative to control. Format: cell-based. The conditions noted are these: read-out: GI.
The test system of data set [6] is RAW264.7. The data set can be described thus: Anti-inflammatory activity in mouse RAW264.7 cells assessed as inhibition of LPS-induced TNF-alpha production at 2 uM pretreated for 1 hr followed by LPS stimulation measured after 24 hrs by ELISA relative to control. Format: functional. The method, boiled down: as §1
A further data set has as its system NCI-N87. Kind of data set: Cytotoxicity against human NCI-N87 cells after 72 hrs by MTT assay. Format: functional, cell-based. Particulars: NCI-N87, 72 h. The method, boiled down: as §2
Data set [7] relates to RAW264.7. The data set can be described thus: Anti-inflammatory activity in mouse RAW264.7 cells assessed as inhibition of LPS-induced IL-6 production at 2 uM pretreated for 1 hr followed by LPS stimulation measured after 24 hrs by ELISA relative to control. The data set is classed as functional. The method, boiled down:
as §1

Data set [8] has as its system RAW264.7. Kind of data set: Anti-inflammatory activity in mouse RAW264.7 cells assessed as inhibition of LPS-induced IL-6 production at 0.4 uM pretreated for 1 hr followed by LPS stimulation measured after 24 hrs by ELISA relative to control. The data set is classed as functional. In outline:
as §1

Data set [9] deals with RAW264.7. Kind of data set: Anti-inflammatory activity in mouse RAW264.7 cells assessed as inhibition of LPS-induced TNF-alpha production at 0.4 uM pretreated for 1 hr followed by LPS stimulation measured after 24 hrs by ELISA relative to control. Format: functional. In outline:
as §1

The nature of data set [10]: Cytotoxicity against mouse RAW264.7 cells assessed as growth inhibition at 10 uM after 72 hrs by MTT assay relative to control. Format: cell-based. The conditions noted are these: read-out: GI.

`CC1(C)CC[C@]2(C(=O)O)CC[C@]3(C)C(=CC(=O)[C@@H]4[C@@]5(C)C[C@@H](O)[C@H](O)[C@@](C)(CO)[C@@H]5CC[C@]43C)[C@@H]2C1`: the inhibition at 10 µM in the data set on RAW264.7 [1] is 35.2%; with RAW264.7 [2], < 10%. Further, the IC50 in the data set on HepG2, in the data set on MCF7 and in the data set with NCI-N87 was > 10 µM in each case. Moreover, the inhibition at 50 µM came to 63% with RAW264.7 [3] and 18.8% in the data set with RAW264.7 [4]. Moreover, the inhibition at 72 h, 50 µM in [5] was < 5%. In addition, the figures for the inhibition at 2 µM in the data set with RAW264.7 [6] and with RAW264.7 [7] were < 10% and 33.8%, respectively.

For the compound `CC1(C)CC[C@@]23CC[C@]4(C)[C@@](OC2=O)([C@@H]3C1)[C@H]1O[C@H]1[C@@H]1[C@@]2(C)C[C@@H](O)[C@H](O)[C@@](C)(CO)[C@@H]2CC[C@]14C`, the inhibition at 10 µM with RAW264.7 [1] and in the data set with RAW264.7 [2] was < 50% each time. Also, the IC50 with HepG2, in the data set on MCF7 and with NCI-N87 was > 10 µM in each case. Also, the inhibition at 0.4 µM in the data set on RAW264.7 [8] and in the data set with RAW264.7 [9] was < 50% each time. Moreover, the inhibition at 50 µM in the data set on RAW264.7 [3] and in the data set on RAW264.7 [4] was < 50% in each case. In addition, the inhibition at 72 h, 50 µM in data set [5] was < 5%. The inhibition at 2 µM with RAW264.7 [6] and with RAW264.7 [7] was < 50% each time.

With `CC1(C)CC[C@]2(C(=O)O)CC[C@]3(C)C(=C[C@@H](O)[C@@H]4[C@@]5(C)C[C@@H](O)[C@H](O)[C@@](C)(CO)[C@@H]5CC[C@]43C)[C@@H]2C1`, the inhibition at 10 µM in the data set with RAW264.7 [1] was determined as 69.9%; in the data set with RAW264.7 [2], 57.7%. In addition, the IC50 in the data set on HepG2, in the data set on MCF7 and in the data set with NCI-N87 was > 10 µM throughout. The inhibition at 50 µM was 74.9% in the data set on RAW264.7 [3] and 65.6% in the data set with RAW264.7 [4]. Also, the inhibition at 72 h, 50 µM in data set [5] was < 5%. Besides, the results for the inhibition at 2 µM in the data set with RAW264.7 [6] and in the data set on RAW264.7 [7] were 53.7% and 68.1%, respectively.

Consider `CO[C@@H]1C=C2[C@@H]3CC(C)(C)CC[C@]3(C(=O)O)CC[C@@]2(C)[C@]2(C)CC[C@@H]3[C@](C)(C[C@@H](O)[C@H](O)[C@@]3(C)CO)[C@@H]12`, for which the inhibition at 10 µM with RAW264.7 [1] was 64.8%; with RAW264.7 [2], 54.1%. Besides, the concentration for half-maximal inhibition (IC50) in the data set with HepG2, in the data set on MCF7 and with NCI-N87 was > 10 µM each time. Also, the values for the inhibition at 50 µM with RAW264.7 [3] and in the data set with RAW264.7 [4] were 68.8% and 52.8%, respectively. Moreover, the inhibition at 72 h, 50 µM in data set [5] was < 5%. The values for the inhibition at 2 µM in the data set on RAW264.7 [6] and with RAW264.7 [7] were 22% and 42.3%, respectively.

Regarding `C[C@H]1[C@@H]2[C@H]3CC[C@@H]4[C@@]5(C)CC[C@H](O)C(C)(C)[C@@H]5CC[C@@]4(C)[C@]3(C)CC[C@@]23C[C@@H](O)[C@]1(C)OC3=O`, the inhibition at 10 µM in the data set on RAW264.7 [1] and in the data set with RAW264.7 [2] was < 50% throughout. The inhibition at 72 h, 10 µM in [10] was < 5%. The figures for the concentration for half-maximal inhibition (IC50) with HepG2, in the data set with MCF7 and in the data set on NCI-N87 were > 10 µM, > 10 µM and 7.3 µM, respectively. The inhibition at 0.4 µM in the data set on RAW264.7 [8] and in the data set on RAW264.7 [9] was < 50% throughout. Besides, the inhibition at 50 µM in the data set with RAW264.7 [3] and with RAW264.7 [4] was < 50% each time. Moreover, the inhibition at 2 µM with RAW264.7 [6] and in the data set with RAW264.7 [7] was < 50% in each case.

`CC1(C)CC[C@]2(C(=O)O)CC[C@]3(C)C(=CC[C@@H]4[C@@]5(C)C[C@@H](O)[C@H](O)C(C)(C)[C@@H]5CC[C@]43C)[C@@H]2C1` [MASLINIC ACID]: the inhibition at 10 µM in the data set with RAW264.7 [1] and in the data set on RAW264.7 [2] was < 50% in each case. Moreover, the inhibition at 72 h, 10 µM in [10] is < 5%. Also, the concentration for half-maximal inhibition (IC50) in the data set on HepG2, in the data set with MCF7 and with NCI-N87 was > 10 µM each time. For the same compound, the inhibition at 0.4 µM with RAW264.7 [8] and in the data set with RAW264.7 [9] was < 50% each time. Besides, the inhibition at 50 µM in the data set on RAW264.7 [3] and in the data set with RAW264.7 [4] was < 50% throughout. Moreover, the inhibition at 2 µM in the data set with RAW264.7 [6] and with RAW264.7 [7] was < 50% each time.

These data come from ChEMBL document CHEMBL4002555, “Bioactive Pentacyclic Triterpenoids from the Leaves of Cleistocalyx operculatus” (J Nat Prod, 2016).
